These results are taken from ChEMBL document CHEMBL4422612, “Small Molecule Inhibitor that Stabilizes the Autoinhibited Conformation of the Oncogenic Tyrosine Phosphatase SHP2” (J Med Chem, 2019).

The structures appear in SMILES notation. Active and inactive are the calls of the source. The rule behind the calls is not given here.

The target in this experiment is T1, Tyrosine-protein phosphatase non-receptor type 11 (Homo sapiens) (UniProt Q06124).
T1 sequence (whole entry): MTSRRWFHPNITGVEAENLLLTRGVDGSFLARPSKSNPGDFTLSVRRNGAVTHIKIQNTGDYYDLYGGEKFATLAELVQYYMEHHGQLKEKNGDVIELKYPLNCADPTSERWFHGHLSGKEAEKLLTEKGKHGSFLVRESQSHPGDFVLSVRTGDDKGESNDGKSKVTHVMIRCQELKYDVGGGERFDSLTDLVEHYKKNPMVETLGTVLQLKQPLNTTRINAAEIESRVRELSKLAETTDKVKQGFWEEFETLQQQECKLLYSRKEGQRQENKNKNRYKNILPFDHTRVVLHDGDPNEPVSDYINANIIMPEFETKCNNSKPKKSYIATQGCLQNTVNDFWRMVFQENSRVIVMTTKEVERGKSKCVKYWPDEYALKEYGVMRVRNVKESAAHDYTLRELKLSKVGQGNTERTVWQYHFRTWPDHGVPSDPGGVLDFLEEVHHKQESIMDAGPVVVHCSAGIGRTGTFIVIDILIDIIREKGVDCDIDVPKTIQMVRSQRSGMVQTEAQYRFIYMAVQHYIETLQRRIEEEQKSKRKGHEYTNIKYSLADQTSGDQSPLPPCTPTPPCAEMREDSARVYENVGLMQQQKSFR
In words: Inhibition of wild type recombinant human SHP2 at 50 uM using H-Glu-Phe-pTyr-Ala-Glu-Val-Gly-Arg-Ser-Pro-Pro-Asp-Pro-Ala-Lys as substrate preincubated for 30 mins followed by substrate addition and measured after 30 mins by Malachite Green-reagent based assay. A digest of the protocol:
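Full-length SHP2 or SHP1 (0.1 µg) preincubated with compound 30 min at room temperature in 25 mM Tris-HCl pH 7.4, 50 mM NaCl, 5 mM DTT, 2.5 mM EDTA. Phospho-peptide substrate added to 50 µM final; 30 min at 30 °C. Released phosphate read by Malachite Green at OD620. IC50 from six concentrations; three experiments.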

For `C=CCOc1cc(O)c(C(=O)/C=C/c2ccc(Cl)cc2Cl)cc1CN1CCCCC1`, the inhibition entry was “Active”. With `CCOc1cc(O)c(C(=O)/C=C/c2ccc(Cl)cc2Cl)cc1CN1CCC(O)CC1` the entry was “Active”.

As for `C=CCOc1cc(O)c(C(=O)/C=C/c2ccc(Cl)cc2Cl)cc1CN1CCC(O)CC1`, the inhibition entry was “Active”. For `CCOc1cc(O)c(C(=O)/C=C/c2ccc(OC)cc2)cc1CN1CCCCC1` the value was “Active”.

On to `CCOc1cc(O)c(C(=O)/C=C/c2ccc(Cl)cc2Cl)cc1CN1CCNCC1C` (centres undefined), for which the inhibition entry was “Active”.

`CCOc1cc(O)c(C(=O)/C=C/c2ccc(Cl)cc2Cl)cc1CN1C[C@@H](O)C[C@@H]1C(C)=O`: the inhibition entry is “Active”. For `CCOc1cc(O)c(C(=O)/C=C/c2ccc(Cl)cc2Cl)cc1CN(CC)CC` the value was “Active”; for `CCOc1cc(O)c(C(=O)/C=C/c2ccc(Cl)cc2Cl)cc1CN1CCCCC1`, “Active”. With `CCOc1cc(O)c(C(=O)/C=C/c2ccc(Cl)cc2)cc1CN1CCCC1` the entry was “Active”.
